Assay results: ChEMBL document CHEMBL5236601, “Development and Utility of a PAK1-Selective Degrader” (J Med Chem, 2022)
pEC50: −log10 of the molar value. The source made the active and inactive calls. The rule behind the calls is not given here.

How the values were obtained:
Format in all cases: functional, cell-based
[1] = test system: OVCAR-3; assay: Antiproliferative activity against human OVCAR-3 cells assessed as cell viability measured after 72 hrs incubation by MTT assay
In short: (§1)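 Seeded at 2 x 10^3 cells/well overnight, then exposed to a range of concentrations for 72 hours (the figure legend states 96 hr). Cell viability read by MTT, with medium alone as blank. Triplicate wells, at least three independent experiments. IC50/EC50 from curve fitting, reported as means ± SD (n=3).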

[2] = test system: MCF7; assay: Antiproliferative activity against human MCF7 cells assessed as cell viability measured after 72 hrs incubation by MTT assay; in short: as §1
[3] = test system: OMM-1; assay: (§2) Antiproliferative activity against human OMM-1 cells assessed as cell viability measured after 72 hrs incubation by MTT assay; in short: as §1
[4] = test system: HEY A8; assay: (§3) Antiproliferative activity against human HeyA8 cells assessed as cell viability measured after 72 hrs incubation by MTT assay; in short: as §1
[5] = test system: MCF7; assay: Antiproliferative activity against human MCF7 cells assessed as effect on doxycycline-induced PAK1-specific shRNA mediated reduction in PAK1 expression by measuring reduction in cell index after 114 hrs
[6] = as §2; details: OMM-1, 72 h; in short: as §1
[7] = as §3; details: HEY A8, 72 h; in short: as §1

Compound | Activity [1] | Activity [2] | Activity [3] | Activity [4] | pEC50 ([1]; OVCAR-3, 72 h) | pEC50 ([2]; MCF7, 72 h) | Activity [5] | pEC50 [6] | pEC50 [7]
Nc1cccc2c1CN(C1CCC(=O)NC1=O)C2=O (centres undefined) | inactive | inactive | inactive | inactive |  |  |  |  | 
CC(C)NC(=O)N1CC[C@@H](NC2=Nc3cc(F)ccc3N(CC(F)F)c3ccc(Cl)cc32)C1 |  |  |  |  | 5.05 | 4.93 | Active | 4.92 | 4.47
